Measured values reported in ChEMBL document CHEMBL1134263, “Syntheses and evaluation of quinoline derivatives as novel retinoic acid receptor alpha antagonists” (Bioorg Med Chem Lett, 2001).

Tests used:
[1] = system: HL-60; test: Agonistic activity was evaluated by HL-60 cell differentiation activity; Not detectable; format: functional, Homo sapiens
Outline: (§1)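 HL-60 cell differentiation was read out as CD11b expression, used as the differentiation marker.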

[2] = target: T1, Retinoic acid receptor alpha (Homo sapiens, UniProt P10276); test: Antagonistic activity was evaluated in terms of inhibition of Retinoic acid receptor alpha transactivation by ATRA (50 nM); format: functional
T1 sequence (P10276 whole entry): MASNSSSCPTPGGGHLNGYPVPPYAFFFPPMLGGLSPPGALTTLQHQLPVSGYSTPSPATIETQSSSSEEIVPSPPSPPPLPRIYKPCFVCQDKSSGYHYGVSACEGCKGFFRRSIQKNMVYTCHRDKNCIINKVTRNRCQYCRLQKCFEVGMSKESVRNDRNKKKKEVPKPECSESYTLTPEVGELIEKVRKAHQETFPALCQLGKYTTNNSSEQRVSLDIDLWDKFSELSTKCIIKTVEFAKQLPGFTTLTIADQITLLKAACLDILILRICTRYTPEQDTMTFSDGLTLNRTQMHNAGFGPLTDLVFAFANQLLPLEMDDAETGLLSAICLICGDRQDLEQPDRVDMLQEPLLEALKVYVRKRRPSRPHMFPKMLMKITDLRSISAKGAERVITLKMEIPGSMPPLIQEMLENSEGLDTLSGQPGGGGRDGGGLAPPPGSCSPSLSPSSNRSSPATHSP

[3] = target: T2, Retinoic acid receptor beta (Homo sapiens) (UniProt P10826); test: In vitro binding affinity towards Retinoic acid receptor beta evaluated relative to that of All-trans retinoic acids(Mean of ATRA IC50 = 0.52 nM)
T2 sequence (whole entry): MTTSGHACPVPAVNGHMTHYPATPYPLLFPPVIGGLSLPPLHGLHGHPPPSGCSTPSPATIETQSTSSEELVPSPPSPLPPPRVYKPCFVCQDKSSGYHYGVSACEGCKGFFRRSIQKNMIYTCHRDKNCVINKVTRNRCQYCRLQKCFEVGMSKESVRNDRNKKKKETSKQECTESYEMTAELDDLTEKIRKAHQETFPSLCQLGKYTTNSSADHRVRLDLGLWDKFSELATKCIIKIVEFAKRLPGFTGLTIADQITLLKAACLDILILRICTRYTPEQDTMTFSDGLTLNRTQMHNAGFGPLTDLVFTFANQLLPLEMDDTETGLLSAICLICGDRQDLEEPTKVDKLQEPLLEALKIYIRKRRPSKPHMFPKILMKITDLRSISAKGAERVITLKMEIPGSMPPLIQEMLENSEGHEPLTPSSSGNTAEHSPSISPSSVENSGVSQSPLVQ

[4] = target: T3, Retinoic acid receptor gamma (Homo sapiens) (UniProt P13631); test: Retinoid activity at Retinoic acid receptor gamma was evaluated relative to that of All-trans retinoic acids(Mean of ATRA EC50 = 0.26 nM)
T3 sequence (whole entry): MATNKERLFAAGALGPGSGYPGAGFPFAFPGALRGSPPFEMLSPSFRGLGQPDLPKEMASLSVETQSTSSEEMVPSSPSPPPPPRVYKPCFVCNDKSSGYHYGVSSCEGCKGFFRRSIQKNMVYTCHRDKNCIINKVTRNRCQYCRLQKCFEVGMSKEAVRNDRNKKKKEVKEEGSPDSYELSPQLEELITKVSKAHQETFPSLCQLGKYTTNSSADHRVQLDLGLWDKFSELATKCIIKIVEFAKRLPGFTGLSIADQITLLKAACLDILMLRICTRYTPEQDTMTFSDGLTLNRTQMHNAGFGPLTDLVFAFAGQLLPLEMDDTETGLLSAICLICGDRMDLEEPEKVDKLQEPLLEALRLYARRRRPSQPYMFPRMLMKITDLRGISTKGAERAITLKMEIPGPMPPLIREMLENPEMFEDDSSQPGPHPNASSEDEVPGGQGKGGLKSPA
Outline: (§2)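 Gene transcription was induced in a co-transfection transactivation assay at each RAR subtype. Full dose-response curves started from 0.1 nM. EC30 is the concentration giving 30% of the maximal observed response. The reported value is the mean of EC30/ATRA EC30. Activity was taken as not detectable when EC30 > 3000 nM.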

[5] = target: T3, Retinoic acid receptor gamma (Homo sapiens); test: In vitro binding affinity towards Retinoic acid receptor gamma evaluated relative to that of All-trans retinoic acids(Mean of ATRA IC50 = 0.42 nM)
[6] = target: T4, Retinoic acid receptor alpha (Homo sapiens) (UniProt P10276); test: Retinoid activity at Retinoic acid receptor alpha was evaluated relative to that of All-trans retinoic acids(Mean of ATRA EC50 = 1.06 nM); Not detectable; outline: as §2
T4 sequence (whole entry): T1 sequence (P10276 whole entry)

[7] = target: T4, Retinoic acid receptor alpha (Homo sapiens); test: In vitro binding affinity towards Retinoic acid receptor alpha evaluated relative to that of All-trans retinoic acids(Mean of ATRA IC50 = 0.66 nM)
[8] = target: T5, Retinoic acid receptor gamma (Homo sapiens, UniProt P13631); test: Antagonistic activity was evaluated in terms of inhibition of Retinoic acid receptor gamma transactivation by ATRA (50 nM); Not detectable; format: functional
T5 sequence (P13631 whole entry): T3 sequence (whole entry)

[9] = target: T6, Retinoic acid receptor beta (Homo sapiens, UniProt P10826); test: Antagonistic activity was evaluated in terms of inhibition of Retinoic acid receptor beta transactivation by ATRA (50 nM); Not detectable; format: functional
T6 sequence (P10826 whole entry): T2 sequence (whole entry)

[10] = system: HL-60; test: Antagonistic activity was evaluated in terms of inhibition of HL-60 cell differentiation activity by ATRA (10 nM); format: functional, cell-based; details: Homo sapiens
Outline: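 HL-60 cells were induced to differentiate with ATRA (10 nM). Antagonism was scored as inhibition of that differentiation, read out as CD11b expression.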

[11] = target: T2, Retinoic acid receptor beta (Homo sapiens); test: Retinoid activity at Retinoic acid receptor beta was evaluated relative to that of All-trans retinoic acids(Mean of ATRA EC50 = 1.02 nM); outline: as §2
[12] = target: T4, Retinoic acid receptor alpha (Homo sapiens); test: Retinoid activity at Retinoic acid receptor alpha was evaluated relative to that of All-trans retinoic acids(Mean of ATRA EC50 = 1.06 nM); outline: as §2
[13] = system: HL-60; test: Agonistic activity was evaluated by HL-60 cell differentiation activity; format: functional, Homo sapiens; outline: as §1
[14] = target: T3, Retinoic acid receptor gamma (Homo sapiens); test: In vitro binding affinity towards Retinoic acid receptor gamma evaluated relative to that of All-trans retinoic acids(Mean of ATRA IC50 = 0.42 nM); Not detectable

`CC(C)c1cccc2c(-c3ccccc3)cc(-c3ccc(-c4ccc(C(=O)O)cc4)[nH]3)nc12` was tested, and the ED30 [1] was greater than 10000 nM, the IC50 [2] was 31.2 nM and the Relative IC50 [3] was 535. The Relative EC30 [4] was greater than 3000, the Relative IC50 [5] was 432 and the Relative EC30 [6] was greater than 3000. The Relative IC50 [7] was 1.8, the IC50 [8] was greater than 3000 nM and the IC50 [9] was greater than 3000 nM. For the same molecule, the IC50 [10] was 6.4 nM.

Molecule `COc1cc(-c2ccc(-c3ccc(C(=O)O)cc3)[nH]2)nc2c(C(C)C)cccc12` has an ED30 [1] greater than 10000 nM, a Relative EC30 [11] of 38 and a Relative IC50 [3] of 475. The Relative EC30 [4] was 4460, the Relative IC50 [5] was 834 and the Relative EC30 [6] was greater than 3000. The Relative IC50 [7] was 0.8 and the IC50 [10] was 1.6 nM.

`CCc1cc(-c2ccc(-c3ccc(C(=O)O)cc3)[nH]2)nc2c(C(C)C)cccc12` gave an ED30 [1] greater than 10000 nM, a Relative EC30 [11] of 22 and a Relative IC50 [3] of 32. For the same molecule, the Relative EC30 [4] was 180, the Relative IC50 [5] was 22 and the Relative EC30 [12] was 2.5. The Relative IC50 [7] was 0.7 and the IC50 [10] was 17 nM.

`Cc1cc(-c2ccc(-c3ccc(C(=O)O)cc3)[nH]2)nc2c(C(C)C)cccc12` was tested, and the ED30 [13] was 100 nM, the Relative EC30 [11] was 16 and the Relative IC50 [3] was 71. The Relative EC30 [4] was 903, the Relative IC50 [5] was 141 and the Relative EC30 [12] was 2.8. The Relative IC50 [7] was 1.7.

For `CC(C)c1cccc2ccc(-c3ccc(-c4ccc(C(=O)O)cc4)[nH]3)nc12`, the ED30 [13] was 2500 nM, the Relative EC30 [11] was 97 and the Relative IC50 [3] was 579. It also gave a Relative EC30 [4] of 5770, a Relative IC50 [14] greater than 1000 and a Relative EC30 [12] of 3. It also gave a Relative IC50 [7] of 5.7.

Work on `CC(C)c1cccc2c(Cl)cc(-c3ccc(-c4ccc(C(=O)O)cc4)[nH]3)nc12` yielded an ED30 [13] of 100 nM, a Relative EC30 [11] of 17 and a Relative IC50 [3] of 79. The Relative EC30 [4] was 1160, the Relative IC50 [5] was 251 and the Relative EC30 [12] was 1.9. It also gave a Relative IC50 [7] of 1.3.
